Test [1] in a line: thallium flux activation in parental CHO cells, counter-screen for KCNQ1 potentiator project (AID 493006;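 active = duplicate-averaged activation above buffer control mean plus 5 SD of those controls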). The note with it: parental CHO-K1 cells, FluxOR thallium flux, at 10 µM; hits give high values. The method in brief:
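Assay system: Untransfected host CHO-K1 cells with FluxOR thallium dye | Probe or stimulus: Potassium/thallium depolarization pulse | Schedule: Overnight 37 °C plating, 90 min RT dye, 20 min compound | Detection: Kinetic thallium-flux fluorescence | Read-out: Max-minus-min fluorescence over baseline, percent of buffer-to-R-L3 span | Benchmarks: Low control buffer, high control R-L3 activator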

Test [2] has as its target Potassium voltage-gated channel subfamily KQT member 1 (Homo sapiens) (UniProt P51787). The test is described as follows: KCNQ1 potassium channel potentiators, confirmation, FluxOR thallium flux, CHO cells, duplicates (AID 493007).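 As to outcome: cells depolarized by a potassium plus thallium sulfate stimulus after compound.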 Conditions: KCNQ1 cell line, FluxOR thallium flux fluorescence, at 10 µM; hits give high values, % of reference activator effect, buffer zero. In short, it runs like this: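 Material: KCNQ1-expressing CHO cell line; Incubation: FluxOR dye loading 90 min, compound exposure 20 min, room temperature; Detection: FluxOR Tl+ flux fluorescence, 10 s baseline plus 110 s recording; Read-out: percent activation between buffer and R-L3 responses; Control set: buffer-only wells as 0% and R-L3 activator as 100%; Replication: duplicate wells per compound.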

For test [3], the target named is Potassium voltage-gated channel subfamily KQT member 2 (Rattus norvegicus) (UniProt O88943). The test is described as follows: rat KCNQ2 channel potentiation, selectivity assay for KCNQ1 potentiator project, KCNQ2-CHO-K1 cells (AID 493009;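 active = mean duplicate potentiation above the buffer control mean plus 5 SD of buffer wells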;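 also: assay conditions were tuned for KCNQ1 rather than KCNQ2 modulators; signal is max minus min fluorescence divided by baseline after thallium stimulus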). Conditions: FluxOR thallium flux fluorescence, at 10 µM; hits give high values, scaled: buffer 0, activator control 100.
For test [4], the target named is Potassium voltage-gated channel subfamily KQT member 1 (Homo sapiens) (UniProt P51787). The test is described as follows: KCNQ1 channel current potentiators, confirmation, orthogonal assay for KCNQ1 potentiator project, IonWorks patch clamp, KCNQ1-CHO cells (AID 493184;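 active = current rise at least 3 SD above the untreated control mean in each of two repeat wells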). Conditions: automated patch clamp current, at 10 µM. In short, it runs like this:
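assay system = KCNQ1-expressing CHO cells | medium = external bath solution at pH 7.4 | probe or stimulus = 2,000 ms depolarization, -90 to +40 mV | compound dosing = 10 µM final, single point | measured by = automated voltage clamp, amphotericin B perforated patch | measure = percent current increase versus pre-compound level | replication = duplicates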
(In general: In patch-clamp work, channel activity is measured electrically.)

Test [5] deals with Potassium voltage-gated channel subfamily E member 1 (Homo sapiens) + Potassium voltage-gated channel subfamily KQT member 1 (Homo sapiens) (UniProt P15382+P51787). Put plainly: KCNQ1/KCNE1 complex potentiators, confirmation, selectivity assay for KCNQ1 potentiator project, thallium flux, CHO-K1 KCNQ1/E1 cells (AID 493186;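 active = mean duplicate activation above the buffer control mean plus 5 SD of those controls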). Conditions: FluxOR thallium flux, at 10 µM. The method in brief: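 Test system – CHO-K1 cells with KCNQ1/E1 · Measured by – FluxOR Tl+ flux fluorescence, kinetic read · Controls – buffer low control, R-L3 high control · Times – dye 90 min, compound 20 min, room temperature · Replication – duplicate wells per compound · Doses – one test concentration · Evaluation – fluorescence rise relative to baseline, as percent of R-L3 response above buffer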

Active and inactive are the calls of the source.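 The calls were made as follows, unless noted: active = potentiation averaged over duplicate wells exceeding buffer-only control mean by more than 3 SD; inactive = the rest.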

Here are results for 33 compounds from PubChem BioAssay.

Potassium voltage-gated channel subfamily E member 1 (Homo sapiens) + Potassium voltage-gated channel subfamily KQT member 1 (Homo sapiens), sequence (P51787 whole entry, looked up): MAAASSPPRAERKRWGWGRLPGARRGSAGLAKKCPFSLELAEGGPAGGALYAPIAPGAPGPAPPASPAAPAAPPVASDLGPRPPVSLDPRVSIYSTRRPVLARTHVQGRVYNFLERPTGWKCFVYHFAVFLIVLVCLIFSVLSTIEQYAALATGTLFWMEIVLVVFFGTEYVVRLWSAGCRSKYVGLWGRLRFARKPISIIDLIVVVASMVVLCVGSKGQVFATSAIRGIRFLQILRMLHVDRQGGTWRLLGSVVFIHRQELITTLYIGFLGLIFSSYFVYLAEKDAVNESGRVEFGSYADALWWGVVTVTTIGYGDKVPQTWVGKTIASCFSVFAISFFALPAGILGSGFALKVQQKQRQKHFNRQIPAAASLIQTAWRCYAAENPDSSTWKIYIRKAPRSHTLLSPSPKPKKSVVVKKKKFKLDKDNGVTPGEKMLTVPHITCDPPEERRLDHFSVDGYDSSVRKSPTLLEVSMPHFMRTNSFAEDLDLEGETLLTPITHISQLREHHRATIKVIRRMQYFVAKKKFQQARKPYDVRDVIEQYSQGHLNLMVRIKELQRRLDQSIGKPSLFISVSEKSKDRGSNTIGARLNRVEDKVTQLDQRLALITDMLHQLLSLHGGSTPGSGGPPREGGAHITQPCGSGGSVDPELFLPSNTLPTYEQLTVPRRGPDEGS
Potassium voltage-gated channel subfamily KQT member 1 (Homo sapiens), sequence (P51787 whole entry, looked up): as above
Potassium voltage-gated channel subfamily KQT member 2 (Rattus norvegicus), sequence (O88943 whole entry, looked up): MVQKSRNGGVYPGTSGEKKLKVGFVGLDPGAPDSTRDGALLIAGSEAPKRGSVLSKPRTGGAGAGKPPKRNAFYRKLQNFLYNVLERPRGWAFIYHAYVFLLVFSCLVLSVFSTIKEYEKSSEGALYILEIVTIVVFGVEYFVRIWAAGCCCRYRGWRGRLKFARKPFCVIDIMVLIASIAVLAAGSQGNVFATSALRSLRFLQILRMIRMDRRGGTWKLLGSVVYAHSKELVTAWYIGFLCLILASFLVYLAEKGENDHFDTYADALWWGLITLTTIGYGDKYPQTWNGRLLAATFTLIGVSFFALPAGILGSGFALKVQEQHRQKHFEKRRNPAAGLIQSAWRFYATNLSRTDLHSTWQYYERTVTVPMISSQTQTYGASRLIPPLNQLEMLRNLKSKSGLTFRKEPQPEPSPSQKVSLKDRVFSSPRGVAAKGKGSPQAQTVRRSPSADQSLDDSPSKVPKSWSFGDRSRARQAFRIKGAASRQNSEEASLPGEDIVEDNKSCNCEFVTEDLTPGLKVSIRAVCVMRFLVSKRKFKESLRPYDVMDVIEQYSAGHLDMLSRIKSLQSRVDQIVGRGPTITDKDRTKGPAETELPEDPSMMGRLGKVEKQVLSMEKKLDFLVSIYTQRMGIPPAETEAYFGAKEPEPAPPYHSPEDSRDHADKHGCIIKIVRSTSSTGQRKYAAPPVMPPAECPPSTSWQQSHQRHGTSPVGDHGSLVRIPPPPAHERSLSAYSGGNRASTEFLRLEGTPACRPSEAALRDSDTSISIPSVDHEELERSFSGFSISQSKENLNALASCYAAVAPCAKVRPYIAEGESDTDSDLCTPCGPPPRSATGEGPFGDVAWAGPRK

As to `c1ccc2c(c1)Sc1ccccc1N2CC1CN2CCC1CC2` (stereo not drawn), the outcome in test [1], in test [2], in test [3] and in test [4] was inactive.

Regarding `O=c1c(C=NCCN2CCNCC2)c(O)n(C2CCCCC2)c(=O)n1C1CCCCC1`, the outcome in test [1], in test [2], in test [3], in test [4] and in test [5] was inactive.

On to `CN1CC(C(=O)c2ccccc2)C(c2ccccc2)C1` (stereo not drawn), for which the outcome in test [1], in test [2], in test [3] and in test [4] was inactive.

Regarding `CCOc1cc(C=C2C(=O)NC(=O)NC2=O)ccc1OS(=O)(=O)c1ccccc1`, the outcome in test [1], in test [2], in test [3] and in test [4] was inactive.

Turning to `Cc1ccc(/C=C2/C(=O)NC(=O)N(CCc3ccc(F)cc3)C2=O)o1`, the result in test [1], in test [2], in test [3], in test [4] and in test [5] was inactive.

Turning to `Cc1c(Cl)cccc1NC(=S)N1CC2CC(C1)c1cccc(=O)n1C2` (stereo not drawn), the result in test [1], in test [2] and in test [4] was inactive.

In the case of `Cc1ccccc1CC(=O)N(CCN(C)C)CC1CCCN(Cc2ccccc2F)C1` (stereo not drawn), the result in test [1], in test [2], in test [4] and in test [5] was inactive.

Consider `Cc1nc2ccccc2c(=O)n1/N=C/c1cc(Br)cc(Br)c1O`, for which the outcome in test [1], in test [2], in test [3] and in test [4] was inactive.

Consider `C/C1=C\[C@@H](C)C/C=C/[C@H]2[C@@H]3O[C@]3(C)[C@@H](C)[C@H]3[C@H](Cc4c[nH]c5ccccc45)NC(=O)[C@]32C(=O)/C=C/C(=O)[C@@H]1O`, for which the outcome in test [1], in test [3], in test [4] and in test [5] was inactive. The potentiation in test [2] is 20.5% (active).

Regarding `CCOP1(=S)Oc2cc3c(cc2C(C(=O)OC)(C(F)(F)F)O1)OCO3` (stereo not drawn), the outcome in test [1], in test [2], in test [3] and in test [4] was inactive.

For `O=[N+]([O-])c1ccc(N2CCOCC2)c2ccncc12`, the outcome in test [1], in test [2], in test [3], in test [4] and in test [5] was inactive.

Take `CCOC(=O)C1C(=O)NC2(C)CC1c1cc(OC)ccc1O2` (stereo not drawn): the result in test [1], in test [2], in test [3] and in test [4] was inactive.

`Brc1ccc2c(c1)C(OC1CN3CCC1CC3)c1ccccc1CS2` (stereo not drawn): the result in test [1], in test [3] and in test [4] was inactive. Further, the potentiation in test [2] was 40.5% (active).

Regarding `CC/C(=C\C=C\[C@@H]1C=C[C@@H]2CCC[C@H]2[C@@H]1C(=O)c1ccc[nH]1)[C@@H]1O[C@@H]([C@@H](C)C(=O)O)CC[C@@H]1C`, the activation in test [1] is 499% (active). In addition, the potentiation is 166% (active) in test [2] and 442% (active) in test [3]. Moreover, in test [4], the outcome was inactive.

On to `Cn1cccc1/C=C1/C(=O)NC(=S)N(Cc2ccc(F)cc2)C1=O`, for which the result in test [1], in test [2], in test [3], in test [4] and in test [5] was inactive.

Turning to `COc1ccc2c(c1)/C(=C/c1cnc[nH]1)C(=O)N2`, the result in test [1], in test [2], in test [3], in test [4] and in test [5] was inactive.

As to `C/C=C(\C)C(=O)N[C@@H](c1ccccc1)[C@@H](O)C(=O)O[C@H]1C[C@@]2(O)[C@@H](OC(=O)c3ccccc3)C3[C@](C)(C(=O)[C@H](OC(C)=O)C(=C1C)C2(C)C)[C@@H](O)C[C@H]1OC[C@@]31OC(C)=O` (stereo partly drawn), the outcome in test [1], in test [2], in test [3], in test [4] and in test [5] was inactive.

As for `O=[N+]([O-])c1cccc(C2N3CCCN23)c1` (stereo not drawn), the result in test [1], in test [2], in test [3], in test [4] and in test [5] was inactive.

As to `CC1(C)CSC(=NCc2ccccc2)N1`, the outcome in test [1], in test [3], in test [4] and in test [5] was inactive. Besides, in test [2], the potentiation was 23% (active).

Consider `O=C(O)c1cccc2c1NC(c1cccc([N+](=O)[O-])c1)C1CC(Sc3ccccc3[N+](=O)[O-])C(Cl)C21` (stereo not drawn), for which the outcome in test [1], in test [2], in test [3] and in test [4] was inactive.

For the compound `CNC(=O)NC(O)C(Cl)(Cl)Cl` (stereo not drawn), the result in test [1], in test [2], in test [3] and in test [4] was inactive.

Turning to `CCOc1cc(CNCCc2c[nH]c3ccccc23)cc(Cl)c1OCC`, the result in test [1], in test [3], in test [4] and in test [5] was inactive. The potentiation in test [2] was 19% (active).

In the case of `COc1ccc(C2NCc3ccc4c(c3-n3cccc32)OCO4)cc1O` (stereo not drawn), the result in test [1], in test [2], in test [4] and in test [5] was inactive.

In the case of `CCN(CC)C(=O)c1ccc(NC(=O)CSc2nnnn2-c2cc(OC)ccc2OC)cc1`, the result in test [1], in test [2], in test [3] and in test [4] was inactive.

`CCOP(=S)(OCC)c1ccc(N(C)C)cc1`: the result in test [1], in test [2], in test [3] and in test [4] was inactive.

Regarding `COc1ccccc1N(CC(=O)NC1CCCC1)C(=O)c1cnn(C(C)C)c1`, the outcome in test [1], in test [2], in test [3] and in test [4] was inactive.

`COc1cccc(CC(=O)N2CCN(Cc3cccc(Cl)c3)CC2)c1`: the result in test [1], in test [2], in test [3] and in test [4] was inactive.

On to `CC(=O)OC(C)(C)/C=C/C(=O)C(C)(O)C1[C@H](O)C[C@@]2(C)C3CC=C4C(CC[C@@H](O)C4(C)C)[C@]3(CO)C(=O)C[C@]12C` (stereo partly drawn), for which the result in test [1], in test [2], in test [3], in test [4] and in test [5] was inactive.

As to `Cc1ccccc1-n1c(O)c(/C=N/N2CCOCC2)c(=O)[nH]c1=S`, the result in test [1], in test [2], in test [3] and in test [4] was inactive.

With `CC1(C)C[C@H]2C=C(C=O)[C@]3(C=O)C[C@]3(C)[C@H]2C1`, the outcome in test [1], in test [3], in test [4] and in test [5] was inactive. In test [2], the potentiation was 24% (active).

As for `COc1cc(-n2c(=S)[nH]c3ccccc3c2=O)c(Cl)cc1Cl`, the result in test [1], in test [2], in test [3] and in test [4] was inactive.

On to `N#Cc1c(N2CCNCC2)nc(-c2ccco2)c2c1CCCC2`, for which the result in test [1], in test [2], in test [3] and in test [4] was inactive.

As to `N#CCCn1cc(C(=O)Nc2ccccc2Cl)c(-c2ccc(F)cc2)n1`, the result in test [1], in test [2] and in test [4] was inactive. Also, the potentiation in test [3] was 144% (active).
